ChEMBL document CHEMBL1156793, “Identification, synthesis, and pharmacological evaluation of tetrahydroindazole based ligands as novel antituberculosis agents” (J Med Chem, 2010)
≈ marks a conversion by molar mass, not a printed value.

How the values were obtained:
[1] = Metabolic stability in mouse liver microsomes assessed as intrinsic clearance; format: ADME, Microsome
Procedure, shortened: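 Intrinsic clearance scaled up from the in vitro half-life in mouse liver microsomes. Microsomes at 0.5 mg/mL, compound at 1 μM, 1.0 mM NADPH, pH 7.4 phosphate buffer, 37 °C, in triplicate. Parent depletion followed over 30 min by LC-MS-MS.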

[2] = Metabolic stability in mouse liver microsomes assessed as hepatic clearance; format: ADME, Microsome
Procedure, shortened: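 Hepatic plasma clearance predicted from microsomal intrinsic clearance with the nonrestricted well-stirred liver model. Assumes protein binding is similar in blood and microsomes. Microsomal depletion run at 1 μM compound, 0.5 mg/mL mouse microsomes, 1.0 mM NADPH, 37 °C, in triplicate, measured by LC-MS-MS.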

[3] = Selectivity index, ratio of IC50 for african green monkey Vero cells to MIC for Mycobacterium tuberculosis H37Rv ATCC 27294; format: functional
Procedure, shortened: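 The ratio takes the Vero (CCL-81) IC50 as numerator. Cells were exposed to geometric 3-fold dilutions (12.8 mM DMSO stocks, final DMSO ≤1% v/v) in MEM with 10% FBS, 25 mM HEPES and 2 mM glutamine, in duplicate. Culture was 72 h at 37 °C, 5% CO2. Viability was read by CellTiter 96 aqueous absorbance at 490 nm, and IC50 came from curve fitting. The denominator is the H37Rv MABA MIC.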

[4] = tested on: Vero; experiment: Cytotoxicity against african green monkey Vero cells after 72 hrs; format: cell-based; conditions: Chlorocebus sabaeus
Procedure, shortened: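 Vero cells (CCL-81), 5 × 10^5 log-phase cells per well, exposed to geometric 3-fold dilutions in MEM with 10% FBS, 25 mM HEPES, 0.2% NaHCO3, 2 mM glutamine. DMSO ≤1% v/v final. Tested in duplicate at 37 °C, 5% CO2. Viability read after 72 h by CellTiter 96 aqueous (MTS) absorbance at 490 nm. IC50 from curve fitting.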

[5] = tested on: Mycobacterium tuberculosis; experiment: Antimycobacterial activity against Mycobacterium tuberculosis H37Rv after 16 to 24 hrs by microplate alamar blue assay; format: functional
Procedure, shortened: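 M. tuberculosis H37Rv (ATCC 27294), 1 × 10^5 cfu/mL inoculum, in 7H12 medium with two-fold compound dilutions at 128 to 0.5 μM final (12.8 mM DMSO stocks). Incubated aerobically at 37 °C for 7 days, then Tween 80 plus Alamar blue added for 16-24 h. Fluorescence read at ex 530/em 590 nm. MIC = lowest concentration giving ≥90% reduction versus bacteria-only controls; average of two measurements.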

[6] = AUC in BALB/c mouse at 50 mg/kg, po; format: ADME, organism-based; set-up: dose 50 mg/kg, route oral; conditions: plasma
Procedure, shortened: (§1)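 Female BALB/c mice (20-22 g), groups of 12, single oral 50 mg/kg dose formulated in 5% NMP/95% PEG400. Retro-orbital blood sampled at 0, 0.5, 1, 2, 4, 8 and 24 h postdose. Plasma obtained by centrifugation, precipitated with three volumes acetonitrile containing internal standard. Parent quantified by LC-MS-MS. AUC over 0–24 h.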

[7] = Cmax in BALB/c mouse at 50 mg/kg, po; format: ADME, organism-based; set-up: dose 50 mg/kg, route oral; conditions: in vivo; procedure, shortened: as §1
[8] = Metabolic stability in mouse liver microsomes assessed as half life; format: ADME, Microsome
Procedure, shortened: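 Mixture prewarmed 5 min, then started with 1.0 mM NADPH. Quenched with acetonitrile plus internal standard at 0, 5, 10, 15, 20 and 30 min. Parent measured by LC-MS-MS. No-NADPH controls.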

[9] = Tmax in BALB/c mouse at 50 mg/kg, po; format: ADME, organism-based; set-up: dose 50 mg/kg, route oral; conditions: in vivo; procedure, shortened: as §1

Compound | MIC [5] [µM] | further results
Cc1nonc1C(=O)NC1CCCc2c1cnn2-c1ccc(C(C)(C)C)cc1 (stereo not given) | 1.7 (≈ 0.645 µg/mL) | CLint scaled [1]: 200 mL/min/kg; CLhep predicted [2]: 34 mL/min/kg; Ratio IC50 [3]: >75.3; IC50 [4]: > 128 µM; AUC [6]: 3.6 µM·h; Cmax [7]: 1.5 µM; half-life [8]: 27 min; Tmax [9]: 30 min
Cc1nonc1C(=O)Nc1cccc2c1cnn2-c1ccc(C(C)(C)C)cc1 | > 128 | 
Cc1nonc1C(=O)NC1CCCc2c1cnn2-c1ccc(NC(=O)C(C)(C)C)cc1 (stereo not given) | 110 (≈ 46.5 µg/mL) | 
Cc1nonc1C(=O)NC1CCCc2c1cnn2-c1ccc(NC(=O)C(F)(F)F)cc1 (stereo not given) | 128 (≈ 55.4 µg/mL) | 
COC(=O)c1ccc(C(=O)NC2CCCc3c2cnn3-c2ccc(C(C)(C)C)cc2)nc1 (stereo not given) | 7.3 (≈ 3.16 µg/mL) | 
CC(C)(C)c1ccc(-n2ncc3c2CCCC3NC(=O)c2ccno2)cc1 (stereo not given) | 124 (≈ 45.2 µg/mL) | 
Cc1nonc1C(=O)NC1CCCc2c1cnn2-c1ccc(OC(F)(F)F)cc1 (stereo not given) | 1.9 (≈ 0.774 µg/mL) | CLint scaled [1]: 54 mL/min/kg; CLhep predicted [2]: 23 mL/min/kg; Ratio IC50 [3]: >67.4; IC50 [4]: > 128 µM; AUC [6]: 53.5 µM·h; Cmax [7]: 9.5 µM; half-life [8]: 102 min; Tmax [9]: 30 min
Cc1nc2cc(C(=O)NC3CCCc4c3cnn4-c3ccc(OC(F)(F)F)cc3)ccc2s1 (stereo not given) | > 128 | 
Cc1nonc1C(=O)Nc1ccc(-n2ncc3c2CCCC3NC(=O)c2nonc2C)cc1 (stereo not given) | 44.9 (≈ 20.1 µg/mL) | 
Cc1cc(C)cc(-n2ncc3c2CCCC3NC(=O)c2ccc3nonc3c2)c1 (stereo not given) | > 128 | 
CC(C)(C)c1ccc(-n2ncc3c2CCCC3NC(=O)c2cnccn2)cc1 (stereo not given) | 57.7 (≈ 21.7 µg/mL) | 
Cc1nonc1C(=O)NC1CCCc2c1cnn2-c1ccc(F)cc1 (stereo not given) | 30.7 (≈ 10.5 µg/mL) | 
Cc1nonc1C(=O)NC1CCCc2c1nnn2-c1ccc(C(C)(C)C)cc1 (stereo not given) | 7.7 (≈ 2.93 µg/mL) | 
Cc1nonc1CNC1CCCc2c1cnn2-c1ccc(C(C)(C)C)cc1 (stereo not given) | 38.6 (≈ 14.1 µg/mL) | 
COc1ccc(-n2ncc3c2CCCC3NC(=O)c2nonc2C)cc1 (stereo not given) | > 128 | 
Cc1nonc1C(=O)NC1CCCc2c1cnn2-c1ccc(C(F)(F)F)cc1 (stereo not given) | 1.9 (≈ 0.744 µg/mL) | Ratio IC50 [3]: >67.4; IC50 [4]: > 128 µM
Cc1cc(C)cc(-n2ncc3c(NC(=O)c4nonc4C)cccc32)c1 | 117 (≈ 40.6 µg/mL) | 
CC(C)(C)c1ccc(-n2ncc3c2CCCC3NC(=O)c2ncccc2O)cc1 (stereo not given) | 26.9 (≈ 10.5 µg/mL) | 

Compound | MIC [5] [µM] | further results
Cc1cc(C)cc(-n2ncc3c(NC(=O)c4ccc5c(c4)no[n+]5[O-])cccc32)c1 | 0.7 (≈ 0.28 µg/mL) | Ratio IC50 [3]: 23; IC50 [4]: 16.1 µM
Cc1cc(C)cc(-n2ncc3c2CCCC3NC(=O)c2nonc2C)c1 (stereo not given) | > 128 | 
Cc1nocc1C(=O)NC1CCCc2c1cnn2-c1ccc(OC(F)(F)F)cc1 (stereo not given) | 48.9 (≈ 19.9 µg/mL) | 
CC(C)(C)c1ccc(-n2ncc3c2CCCC3NC(=O)c2ccc3c(c2)no[n+]3[O-])cc1 (stereo not given) | 1 (≈ 0.431 µg/mL) | Ratio IC50 [3]: 29; IC50 [4]: 29 µM
Cc1nonc1C(=O)NC1CCCc2c1cnn2-c1ccc([N+](=O)[O-])cc1 (stereo not given) | > 128 | 
Cc1nonc1C(=O)NC1CCCc2c1cnn2-c1ccc(Br)cc1 (stereo not given) | 64.6 (≈ 26 µg/mL) | 
Cc1nonc1C(=O)NC1CCCc2c1cnn2-c1ccc(N)cc1 (stereo not given) | > 128 | 
CSCCC(=O)NC1CCCc2c1cnn2-c1ccc(OC(F)(F)F)cc1 (stereo not given) | 88.3 (≈ 35.3 µg/mL) | 
CC(C)(C)c1ccc(-n2ncc3c(NC(=O)c4ccc5c(c4)no[n+]5[O-])cccc32)cc1 | 0.4 (≈ 0.171 µg/mL) | Ratio IC50 [3]: 4.5; IC50 [4]: 1.8 µM
Cc1nonc1C(=O)NC1CCCc2c1cnn2-c1ccc(C(F)(F)F)cn1 (stereo not given) | > 128 | 
Cc1nonc1C(=O)NC1CCCc2c1cnn2-c1ccccc1C(F)(F)F (stereo not given) | > 128 | 
Cc1cc(C)cc(-n2ncc3c2CCCC3NC(=O)c2ccc3c(c2)no[n+]3[O-])c1 (stereo not given) | 1.9 (≈ 0.767 µg/mL) | 
Cc1nonc1C(=O)NC1CCCc2c1cnn2-c1cccc(C(F)(F)F)c1 (stereo not given) | 15.4 (≈ 6.03 µg/mL) | 
CSCC[C@H](N)C(=O)NC1CCCc2c1cnn2-c1ccc(C(C)(C)C)cc1 (stereo not given in full) | 4.8 (≈ 1.92 µg/mL) | 
CC(C)(C)c1ccc(-n2ncc3c2CCCC3NC(=O)c2ccc3nonc3c2)cc1 (stereo not given) | > 128 | 
Cc1nonc1C(=O)NC1CCCc2c1cnn2-c1ccc(NC(C)C)cc1 (stereo not given) | > 128 | 
CO[C@H]1/C=C/O[C@@]2(C)Oc3c(C)c(O)c4c(O)c(c(/C=N/N5CCN(C)CC5)c(O)c4c3C2=O)NC(=O)/C(C)=C\C=C\[C@H](C)[C@H](O)[C@@H](C)[C@@H](O)[C@@H](C)[C@H](OC(C)=O)[C@@H]1C [RIFAMPIN] | 0.06 (≈ 0.0494 µg/mL) | Ratio IC50 [3]: 2033
